A selection: hits, their analogues and other compounds. The true share with any hit is near 1.6%.
GSTO1 inh = blocks human GSTO1 in RBBP9 counter-screen; P78417; recombinant GSTO1, activity-based probe fluorescence polarization; inhibition, % at 5.96 µM; hit rate 1.1% among 300,000;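 active means inhibition above the campaign mean inhibition plus 3 SD, cut at about 35% in these data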;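 further: 0% = GSTO1-1 with DMSO and 100% = wells lacking GSTO1-1 enzyme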
Target sequence (P78417 whole entry, looked up): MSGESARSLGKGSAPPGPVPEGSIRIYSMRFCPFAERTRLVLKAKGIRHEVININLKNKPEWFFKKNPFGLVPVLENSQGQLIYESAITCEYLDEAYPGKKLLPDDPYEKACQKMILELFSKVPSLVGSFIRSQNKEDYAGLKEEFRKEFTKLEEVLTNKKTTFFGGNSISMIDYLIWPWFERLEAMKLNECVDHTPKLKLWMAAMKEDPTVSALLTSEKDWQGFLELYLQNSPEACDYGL
GASC-1 inh = inhibitors of human GASC-1 (JMJD2C) demethylase. GST-JMJD2C(1-420) H3K9me3 demethylation, DELFIA europium. inhibition, % at 2.35 µM. hit rate 0.069% among 330,000;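 active means more than half of a compound's replicate wells show inhibition beyond 50%, single wells judged on their own value; inconclusive means some, but no more than half, of replicates pass 50% inhibition; inactive means no replicate passes 50% inhibition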;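 further: signal counts dimethyl H3K9 product captured on neutravidin plate; 0% = median of DMSO wells and 100% = 0.3 times that DMSO median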
Target sequence (Q9H3R0 1-420 limits assumed): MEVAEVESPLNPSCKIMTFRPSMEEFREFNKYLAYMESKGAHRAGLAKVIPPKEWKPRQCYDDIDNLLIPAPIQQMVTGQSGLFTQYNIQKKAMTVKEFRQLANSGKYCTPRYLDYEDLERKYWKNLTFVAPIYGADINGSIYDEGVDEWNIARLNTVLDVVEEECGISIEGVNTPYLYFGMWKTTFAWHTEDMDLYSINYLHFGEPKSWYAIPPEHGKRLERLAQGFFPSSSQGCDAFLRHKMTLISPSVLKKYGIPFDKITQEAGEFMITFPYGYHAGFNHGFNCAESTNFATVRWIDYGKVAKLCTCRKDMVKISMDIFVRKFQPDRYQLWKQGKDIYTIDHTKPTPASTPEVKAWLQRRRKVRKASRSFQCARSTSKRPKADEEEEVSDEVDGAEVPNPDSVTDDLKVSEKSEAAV
Apaf1 inhib = blocks human Apaf-1 apoptosome activity. O14727. reconstituted apoptosome caspase-3 activity, DEVD-Rh110 fluorescence. inhibition, % at 20 µM. hit rate 0.71% among 330,000; active means inhibition of at least 40% at 20 µM;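 further: plate controls were DMSO wells for no effect and DEVD-CHO caspase inhibitor wells for full effect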
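Material: reconstituted apoptosome with Apaf-1, cytochrome c, caspase-9, procaspase-3, dATP / Buffer or medium: pH 7.5 Hepes buffer with CHAPS, BSA, DTT / Also added: cytochrome c with DEVD-Rh110 / Schedule: compound with Apaf-1, dATP, procaspase-3 30 min, then 50 min reaction, room temperature / Technique: rhodamine 110 fluorescence at Ex 480/Em 540 nm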
SUMO HTRF inh = SUMOylation inhibition; P63279; AID 2006; hit rate 0.36% among 290,000; HTRF SUMOylation assay, SAE1/SAE2 + UBC9, in vitro; inhibition, % at 35 µM; in the data active means inhibition above about 50%, passing the limit was not always enough; inconclusive means no clear call, values can overlap the other calls
PAD4 FP inh = PAD4 (human) enzyme inhibition | inhibition, % at 6.36 µM | hit rate 0.41% among 330,000 | Q9UM07 | recombinant PAD4, RCA probe fluorescence polarization | AID 485272;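 active means percent inhibition above a cutoff equal to the mean of all tested compounds plus 3 SD, cut at about 15% in these data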;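 further: 0% = PAD4 with RCA probe and DMSO and 100% = probe without PAD4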
TDP2 inh = TDP2 (human) inhibition, absorbance primary screen; recombinant TDP2, T5PNP hydrolysis, p-nitrophenol absorbance 415 nm; inhibition, % at 12.8 µM; O95551; hit rate 0.34% among 370,000;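 active means inhibition above the mean of all tested compounds plus 3 SD, set per campaign, cut at about 25% in these data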;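 further: 0% = DMSO with enzyme and 100% = buffer with substrate but no TDP2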
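Test system: Human TDP2 enzyme | Reagent: 5 mM T5PNP | Compound dosing: 12.8 µM single point, 1% DMSO | Incubation: Enzyme reaction with compound for 2 h at 37 °C | Technique: p-Nitrophenol epi absorbance | Read-out: % inhibition relative to enzyme-containing and enzyme-free wells | Benchmarks: High control without enzyme, low control DMSO plus TDP2 | Replicates: Singlicate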
GSTO1 inh conf = GSTO1 (human) inhibition, confirmation; inhibition, % at 5.96 µM; shares compounds with GSTO1 inh; hit rate 54% among 2,400; recombinant GSTO1, probe fluorescence polarization; AID 2176;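 active means inhibition above the primary screen's cutoff, its mean inhibition plus 3 SD, cut at about 35% in these data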;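 further: loss of polarization as inhibitors block binding of rhodamine sulfonate ester activity probe; 0% = GSTO1 with DMSO and 100% = wells lacking GSTO1 enzyme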
GSTO1 ABPP inh = blocks recombinant human glutathione S-transferase omega 1; shares compounds with GSTO1 inh; recombinant GSTO1, gel ABPP SE-Rh probe fluorescence; inhibition, % at 1 µM; hit rate 30% among 130; AID 463110;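 active means inhibition of the enzyme GSTO1 above about 75%, limit read from the data; inactive means inhibition below that limit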
* hit, by the source's call; ? = inconclusive; / = no result given.

SMILES	GSTO1 inh	GASC-1 inh	Apaf1 inhib	SUMO HTRF inh	PAD4 FP inh	TDP2 inh	GSTO1 inh conf	others
Cc1cc(C)cc(NC(=O)CCc2c(C)nn(-c3ccc(N4CCCCC4)nn3)c2C)c1	67*	3	9	-9	1	-16	7
Cc1ccc(SC/C(O)=C(\C#N)c2nc3ccccc3s2)cc1	49*	-1	8	20	-2	7	48*
O=c1c2ccccc2sn1-c1ccccc1F	/	/	/	/	/	1	/
CCOC(=O)c1ccc2c(c1)C1C=CCC1C(C(=O)O)N2 (stereo not drawn)	52*	-15	38	60*	-1	/	39*
Cc1ccc(Cl)cc1NC(=O)CCC(=O)O	64*	21	-16	12	-3	-5	7
COc1ccc(CN2CCC(CNC(=O)Nc3ccc(Cl)cc3)CC2)cc1	/	/	/	/	/	-1	/
COc1ccc(-n2c(SCC(=O)N(CC(C)C)CC(C)C)nnc2-c2ccncc2)cc1	/	/	/	/	/	7	/
COC(=O)C1(C)Cc2cc(OC(C)=O)c(OC(C)=O)cc2N1 (stereo not drawn)	66*	-22	19	4	-10	/	24
Cc1ccc(CCNC(=O)Cn2ncc3c([nH]c4ccccc43)c2=O)cc1	13	2	6	37	0	-16	/
O=C(CCl)NNC(=O)c1c(O)c2ccccc2[nH]c1=O	89*	-18	-17	21	1	-12	97*
Cc1ccc(Sc2ccc(NC(=O)CCl)cc2)c(C)c1	78*	0	0	-18	3	6	89*
Cc1ccc2c(c1)C(=O)C(=O)N2Cc1ccc(F)cc1	/	4	20	/	-2	0	/
Cc1cc(=O)[nH]c(SCC(=O)Nc2cccc(C)c2C)n1	/	/	/	/	/	-5	/
O=S(=O)(c1ccc(Cl)cc1)c1cc(O)ccc1O	61*	2	2	4	-1	-1	2
COc1ccc2c(c1)-c1nc(NC(=O)c3cccs3)sc1CC2	-5	-4	7	2	-6	-3	/
CCCCNS(=O)(=O)CC1NCc2cc(OC)ccc21 (stereo not drawn)	/	/	/	/	/	6	/
O=C(CNC(=S)NC(=O)c1ccc(Br)o1)c1ccccc1	46*	0	-16	-15	0	3	15
COc1cc2c(cc1OC)C(c1cc(Br)ccc1F)N(C(=O)CCl)CC2 (stereo not drawn)	86*	3	9	0	0	5	96*	GSTO1 ABPP inh=87*
NC(=O)C1CCN(C2=C(NS(=O)(=O)c3ccccc3)C(=O)c3ccccc3C2=O)CC1	12	10	21	76	-5	9	/
CCN(CC)S(=O)(=O)c1ccc(NS(=O)(=O)c2ccc3oc(=O)[nH]c3c2)cc1	44*	9	3	18	3	3	58*
CN(C)c1ccc(O)c2c1CC1CC3C(N(C)C)C(=O)C(C(N)=O)=C(O)[C@@]3(O)C(=O)C1=C2O (stereo partly drawn)	48*	-9	-1	/	-3	-6	20
O=C(CSc1nnc(-c2cccnc2)n1-c1ccccc1)Nc1ccc(OCc2ccccc2)cc1	/	/	/	/	/	4	/
O=C(c1cccs1)C1CCN(c2ncnc3sccc23)CC1	/	/	/	/	/	2	/
CCCCCCCCCCCC1=C(O)C(=O)C=C(O)C1=O	79*	-9	/	/	-2	/	66*
CN(C)c1cccc(NC(=O)c2cccc3ccccc23)c1	38*	-135	6	-11	-3	10	5
SMILES	GSTO1 inh	GASC-1 inh	Apaf1 inhib	SUMO HTRF inh	PAD4 FP inh	TDP2 inh	GSTO1 inh conf	others
C=CCN1C(C(=O)OC)CN(Cc2cn(Cc3ccc(Cl)cc3)nn2)CCS1(=O)=O (stereo not drawn)	/	/	/	/	/	-14	/
CCN1C(=O)C2(C(C#N)=C(N)Oc3c2c(C)nn3-c2ccccc2)c2ccccc21 (stereo not drawn)	39*	?	6	23	-4	/	10
Cc1cc(C)c2c(c1)NC(C(=O)O)C1CC=CC21 (stereo not drawn)	18	-40	20	24	-2	7	/
Cn1ccc2c(N3c4ccccc4CCc4ccccc43)cc3c(c21)C1CCC3C1 (stereo not drawn)	/	/	/	/	/	0	/
Cc1cc(C)cc(N2C(=O)CC(Sc3ccccc3C(=O)O)C2=O)c1 (stereo not drawn)	6	12	9	12	5	5	/
CC(=O)Oc1ccc(OC(C)=O)c(SCCCCCN2CCOCC2)c1	79*	6	2	-1	-7	4	6
COc1ccc2nc(N3C(=O)/C(=C/c4ccccc4)NC3=S)sc2c1	42*	11	27	-13	-15	-1	56*
CC(C)(C)c1ccc(-c2nnc(SCC(=O)Nc3ccc(Oc4ccccc4)cc3)n2Cc2ccco2)cc1	/	/	/	/	/	-4	/
Cc1ccc(C)c(Sc2ccc(NC(=O)CCN3C(=O)NC4(CCCC4)C3=O)cc2)c1	/	2	28	/	-5	-9	/
O=C(CCl)Nc1cc(-c2ccccc2)nn1-c1ccccc1	65*	1	18	10	-5	5	89*
CC(C)=NNC(=O)c1c(O)c2ccccc2[nH]c1=O	42*	-2	-12	25	-3	1	4
CC(C)CCN(C)C1CCN(C(=O)Nc2ccccc2)CC1	/	/	/	/	/	8	/
Cc1oc2c(c1C(=O)NCc1cccnc1)C(=O)c1ccccc1C2=O	60*	3	86*	34	10	/	48*
CCN(Cc1ccccc1)C(=O)C1C2C=CC3(CN(Cc4ccccc4)C(=O)C13)O2 (stereo not drawn)	/	/	/	/	/	-2	/
COC(=O)[C@]12C[C@H](CC(=O)NCc3cccc4ccccc34)C(=O)N(Cc3ccco3)C1=C[C@H](C(C)C)O[C@@H]2C1CC1	/	/	/	/	/	-1	/
O=C(CSc1nc2ccccc2nc1N1CCCCC1)NCc1ccc(Cl)cc1Cl	/	/	/	/	/	-1	/
Oc1ccccc1NCC(O)Cn1ccc2ccccc21 (stereo not drawn)	66*	49	4	19	-6	17	7
CCc1cccc(NC(=O)CSC2=NS(=O)(=O)c3ccccc32)c1	55*	-11	-13	16	9	4	1
CCC(=O)N=c1ccn(C2=Nc3ccccc3NC2=C(C#N)C#N)cc1	63*	-5	2	20	-4	-25	21
Cc1cccc(NCc2cc(Cl)ccc2O)n1	2	-8	0	-50	-1	7	/
Cc1[nH]c2ccccc2c1CCNC(=O)c1ccc2c(c1[N+](=O)[O-])C(=O)c1ccccc1C2=O	10	4	2	21	-25	2	/

Screening results deposited in PubChem BioAssay by several laboratories.
